# The source made the active and inactive calls. The rule behind the calls is not given here.
# Columns and labels:
# Salmonella typhimurium [1] = assay: Antibiofilm activity against Salmonella typhimurium ATCC 14028 assessed as biofilm dispersal effect incubated for 24 hrs by crystal violet staining based spectrophotometry; format: functional, organism-based, Salmonella enterica subsp. enterica serovar Typhimurium; conditions: Salmonella enterica, ATCC 14028, 24 h
# Method in brief: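 Biofilms grown 24 h at 30 °C with nutation in TSB diluted 1:20, from 1:100-diluted LB overnight cultures set to OD600 0.8. Crystal violet staining, acetic acid solubilization, 570 nm read-out. EC50 from variable-slope fit of % biofilm remaining vs log concentration. Mean ± SD of three biological replicates.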
# Salmonella typhimurium [2] = assay: Antibiofilm activity against Salmonella typhimurium ATCC 14028 assessed as inhibition of biofilm formation incubated for 24 hrs by crystal violet staining based spectrophotometry; format: functional, organism-based, Salmonella enterica subsp. enterica serovar Typhimurium; conditions: Salmonella enterica, ATCC 14028, 24 h
# Method in brief: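 LB overnight cultures (37 °C) set to OD600 0.8, diluted 1:100 into TSB diluted 1:20 in water. Compound at 0.2–100 μM or DMSO added at inoculation. Grown 24 h at 30 °C with nutation, washed, heat-fixed (60 °C, 1 h), stained with crystal violet, dye solubilized in acetic acid, read at 570 nm. IC50 from variable-slope fit of % biofilm vs log concentration. Mean ± SD of three biological replicates.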
# Salmonella typhimurium [3] = assay: Antibacterial activity against Salmonella typhimurium ATCC 14028 assessed as bacterial growth inhibition at >=100 uM; format: functional, organism-based; conditions: Salmonella enterica subsp. enterica serovar Typhimurium
# Salmonella typhimurium [4] = assay: Antibacterial activity against Salmonella typhimurium ATCC 14028 assessed as bacterial growth inhibition at >=12.5 uM; format: functional, organism-based; conditions: Salmonella enterica subsp. enterica serovar Typhimurium
# Salmonella typhimurium [5] = assay: (§1) Antibacterial activity against Salmonella typhimurium ATCC 14028 infected in 129X1/SvJ NRAMP +/+ mouse gallstone model assessed as reduction in bacterial burden in spleen at 5 mg/kg/day, ip administered for 5 to 15 consecutive days of post infection and measured on day 15 in presence of 4 mg/kg/day ciprofloxacin; format: functional, organism-based; conditions: Salmonella enterica subsp. enterica serovar Typhimurium, time 10.0 day
# Method in brief: (§2)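 129X1/SvJ NRAMP+/+ mice given a lithogenic diet (chow plus 1% cholesterol, 0.5% cholic acid) for 8 weeks. Infected i.p. with ~10^3 CFU in 200 μL PBS. Treated daily i.p. on days 5–15 post-infection; vehicle 5% DMSO in PBS. Day 15: gallbladder, liver and spleen homogenized in 1 mL PBS, serially diluted and plated on LB agar (37 °C, 16 h) for CFU counts. One-way ANOVA with Tukey correction.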
# Salmonella typhimurium [6] = assay: (§3) Antibacterial activity against Salmonella typhimurium ATCC 14028 infected in 129X1/SvJ NRAMP +/+ mouse gallstone model assessed as log reduction in bacterial burden in gallblader at 5 mg/kg/day, ip administered for 5 to 15 consecutive days of post infection and measured on day 15 in presence of 1 mg/kg/day ciprofloxacin; format: functional, Salmonella enterica subsp. enterica serovar Typhimurium; conditions: time 10 day; method in brief: as §2
# Salmonella typhimurium [7] = assay: as §1, with “gallblader” for “spleen”; format: functional, organism-based; conditions: Salmonella enterica subsp. enterica serovar Typhimurium, time 10.0 day; method in brief: as §2
# Salmonella typhimurium [8] = assay: as §1, with “liver” for “spleen”; format: functional, organism-based; conditions: Salmonella enterica subsp. enterica serovar Typhimurium, time 10.0 day; method in brief: as §2
# Salmonella typhimurium [9] = assay: Antibacterial activity against Salmonella typhimurium ATCC 14028 assessed as bacterial growth inhibition at >= 50 uM; format: functional, organism-based; conditions: Salmonella enterica subsp. enterica serovar Typhimurium
# Salmonella typhimurium [10] = assay: as §3, with “at 10” for “at 5”, “administered from” for “administered for”, “days” for “days of post infection”; format: functional, Salmonella enterica subsp. enterica serovar Typhimurium; conditions: time 10 day
# Salmonella typhimurium [11] = assay: Antibacterial activity against Salmonella typhimurium ATCC 14028 infected in 129X1/SvJ NRAMP +/+ mouse gallstone model assessed as log reduction in bacterial burden in gallblader at 4 mg/kg/day, ip administered from 5 to 15 consecutive days and measured on day 15; format: functional, Salmonella enterica subsp. enterica serovar Typhimurium; conditions: time 10 day; method in brief: as §2
# Salmonella typhimurium [12] = assay: Antibacterial activity against Salmonella typhimurium ATCC 14028 infected in 129X1/SvJ NRAMP +/+ mouse gallstone model assessed as reduction in bacterial burden in liver at 2 mg/kg/day, ip administered from 5 to 15 consecutive days and measured on day 15; format: functional, organism-based; conditions: Salmonella enterica subsp. enterica serovar Typhimurium, time 10.0 day; method in brief: as §2
# Salmonella typhimurium [13] = assay: Antibacterial activity against Salmonella typhimurium ATCC 14028 infected in 129X1/SvJ NRAMP +/+ mouse gallstone model assessed as reduction in bacterial burden in spleen at 2 mg/kg/day, ip administered from 5 to 15 consecutive days and measured on day 15; format: functional, organism-based; conditions: Salmonella enterica subsp. enterica serovar Typhimurium, time 10.0 day; method in brief: as §2
EC50 (Salmonella typhimurium [1]) [µM],IC50 (Salmonella typhimurium [2]) [µM],SMILES,further results
247,6.3,Cc1ccccc1CN1CCC(CN(C)Cc2ccsc2)CC1,
83,3.6,CN(Cc1ccsc1)CC1CCN(CCc2cccc(Br)c2)CC1,growth inhibition (GI) (Salmonella typhimurium [3]): Active
57,3,CN(Cc1ccsc1)CC1CCN(CCc2ccc(Br)cc2)CC1,
442,138,CN(Cc1ccsc1)CC1CCNCC1,
31,1.8,CN(Cc1ccsc1)CC1CCN(CCc2cccc(-c3ccccc3)c2)CC1,growth inhibition (GI) (Salmonella typhimurium [4]): Active
135,2,CN(Cc1ccsc1)CC1CCN(CCc2cccc(Cl)c2)CC1,growth inhibition (GI) (Salmonella typhimurium [3]): Active
> 12000,26.7,CN(Cc1ccsc1)CC1CCN(Cc2ccccc2)CC1,
87,3,CN(Cc1ccsc1)CC1CCN(CCc2ccc(F)c(F)c2)CC1,
> 12000,14.2,CN(Cc1ccsc1)CC1CCN(Cc2cc(F)cc(F)c2)CC1,
196,15.8,CN(Cc1ccsc1)CC1CCN(Cc2cc(Cl)ccc2Cl)CC1,
60,12.7,CN(Cc1ccsc1)CC1CCN(CCc2ccccc2C(F)(F)F)CC1,
,,CNCC1CCN(CCc2ccccc2F)CC1,growth inhibition (GI) (Salmonella typhimurium [3]): Active
142,6.5,CN(Cc1ccsc1)CC1CCN(Cc2cccc(Br)c2)CC1,
22,2.5,CN(Cc1ccsc1)CC1CCN(CCc2ccc(Cl)cc2Cl)CC1,
70,2.7,CN(Cc1ccsc1)CC1CCN(Cc2cccc(Cl)c2Cl)CC1,
79,5.4,CN(Cc1ccsc1)CC1CCN(Cc2ccccc2I)CC1,
69,3,CN(Cc1ccsc1)CC1CCN(CCc2ccc(Cl)cc2)CC1,
,,CN(Cc1ccsc1)CC1CCN(CCc2ccc(Br)c(Br)c2)CC1,Activity (Salmonella typhimurium [5]): Active; log(activity) (Salmonella typhimurium [6]): 4.5; Activity (Salmonella typhimurium [7]): Active; growth inhibition (GI) (Salmonella typhimurium [4]): Active; Activity (Salmonella typhimurium [8]): Active
28,2.5,CN(Cc1ccsc1)CC1CCN(CCc2cccc3ccccc23)CC1,growth inhibition (GI) (Salmonella typhimurium [9]): Active

EC50 (Salmonella typhimurium [1]) [µM],IC50 (Salmonella typhimurium [2]) [µM],SMILES,further results
140,20.9,CN(Cc1ccsc1)CC1CCN(Cc2ccccc2C(F)(F)F)CC1,growth inhibition (GI) (Salmonella typhimurium [3]): Active
42,3.4,CN(Cc1ccsc1)CC1CCN(CCc2cc(Br)cc(Br)c2)CC1,growth inhibition (GI) (Salmonella typhimurium [3]): Active
45,1.4,CN(Cc1ccsc1)CC1CCN(CCc2ccc(Cl)c(Cl)c2)CC1,growth inhibition (GI) (Salmonella typhimurium [9]): Active
138,6.3,CN(Cc1ccsc1)CC1CCN(CCc2c(F)cccc2F)CC1,
,,CN(Cc1ccsc1)CC1CCN(CCc2cccc(Cl)c2Cl)CC1,log(activity) (Salmonella typhimurium [6]): 1.5
> 12000,78.1,CN(Cc1ccsc1)CC1CCN(CCCc2ccccc2)CC1,
3800,7.2,CN(Cc1ccsc1)CC1CCN(Cc2ccc(F)c(F)c2)CC1,
32,11.9,CN(Cc1ccsc1)CC1CCN(Cc2ccc(Br)c(Br)c2)CC1,
89,2.6,CN(Cc1ccsc1)CC1CCN(CCc2ccc(I)cc2)CC1,growth inhibition (GI) (Salmonella typhimurium [9]): Active
11800,16.9,COc1ccccc1CCN1CCC(CN(C)Cc2ccsc2)CC1,
934,5.9,CN(Cc1ccsc1)CC1CCN(Cc2ccc(Cl)cc2)CC1,
127,8.5,CN(Cc1ccsc1)CC1CCN(Cc2ccc(Br)cc2)CC1,
92,10,CN(Cc1ccsc1)CC1CCN(Cc2cccc(I)c2)CC1,
829,5.7,CN(Cc1ccsc1)CC1CCN(CCc2ccccc2F)CC1,log(activity) (Salmonella typhimurium [6]): 2; log(activity) (Salmonella typhimurium [10]): 3
232,6,CN(Cc1ccsc1)CC1CCN(CCc2ccccc2Cl)CC1,
> 12000,21.2,CN(Cc1ccsc1)CC1CCN(CCc2ccccc2)CC1,
44,4,CN(Cc1ccsc1)CC1CCN(CCc2cccc(I)c2)CC1,
443,12.9,CN(Cc1ccsc1)CC1CCN(Cc2ccc(F)cc2)CC1,
388,6.9,CN(Cc1ccsc1)CC1CCN(CCc2cccc(F)c2)CC1,

EC50 (Salmonella typhimurium [1]) [µM],IC50 (Salmonella typhimurium [2]) [µM],SMILES,further results
55,3.9,CN(Cc1ccsc1)CC1CCN(Cc2ccc(Cl)c(Cl)c2)CC1,
> 12000,> 200,CN(Cc1ccsc1)CC1CCN(Cc2c(F)cccc2F)CC1,growth inhibition (GI) (Salmonella typhimurium [3]): Active
235,16.8,CN(Cc1ccsc1)CC1CCN(CCc2ccc(F)cc2)CC1,
1810,2.7,CN(Cc1ccsc1)CC1CCN(Cc2ccccc2Cl)CC1,
60,4.3,CN(Cc1ccsc1)CC1CCN(CCc2ccccc2I)CC1,growth inhibition (GI) (Salmonella typhimurium [9]): Active
870,146,CN(Cc1ccsc1)CC1CCN(Cc2cccc(F)c2F)CC1,growth inhibition (GI) (Salmonella typhimurium [3]): Active
59,5.4,CN(Cc1ccsc1)CC1CCN(CCCc2ccccc2Cl)CC1,
299,5.2,CN(Cc1ccsc1)CC1CCN(Cc2cccc(Cl)c2)CC1,
> 12000,> 200,CN(Cc1ccsc1)CC1CCN(CCc2cc(F)cc(F)c2)CC1,growth inhibition (GI) (Salmonella typhimurium [9]): Active
,,CN(Cc1ccsc1)CC1CCN(CCc2ccc(-c3ccccc3)cc2)CC1,log(activity) (Salmonella typhimurium [6]): 3.5; growth inhibition (GI) (Salmonella typhimurium [4]): Active
221,11.5,CN(Cc1ccsc1)CC1CCN(CCCc2ccccc2F)CC1,
123,2.3,CC(C)c1ccc(CCN2CCC(CN(C)Cc3ccsc3)CC2)cc1,growth inhibition (GI) (Salmonella typhimurium [4]): Active
45,1.6,CN(Cc1ccsc1)CC1CCN(CCc2cc(Cl)cc(Cl)c2)CC1,growth inhibition (GI) (Salmonella typhimurium [9]): Active
,,O=C(O)c1cn(C2CC2)c2cc(N3CCNCC3)c(F)cc2c1=O [CIPROFLOXACIN],log(activity) (Salmonella typhimurium [11]): 3; Activity (Salmonella typhimurium [12]): Active; Activity (Salmonella typhimurium [13]): Active
308,7.2,CN(Cc1ccsc1)CC1CCN(CCc2ccccc2Br)CC1,
77,5.7,CN(Cc1ccsc1)CC1CCN(Cc2ccc(I)cc2)CC1,
125,8.8,CN(Cc1ccsc1)CC1CCN(Cc2ccccc2F)CC1,
79,4.9,CN(Cc1ccsc1)CC1CCN(Cc2ccccc2Br)CC1,
1050,8.7,CN(Cc1ccsc1)CC1CCN(Cc2cccc(F)c2)CC1,
